Source: PubChem BioAssay (several laboratories)
ABCG2 block – inhibitors of human ABCG2 transporter, ABCB1 counter-screen; inhibition, % at 6.6 µM; hit rate 0.1% among 190,000; AID 1325; IgMXP3 cells, JC-1 efflux, flow cytometry;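 active = inhibition above 80%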
Target sequence (Q9UNQ0 whole entry, looked up): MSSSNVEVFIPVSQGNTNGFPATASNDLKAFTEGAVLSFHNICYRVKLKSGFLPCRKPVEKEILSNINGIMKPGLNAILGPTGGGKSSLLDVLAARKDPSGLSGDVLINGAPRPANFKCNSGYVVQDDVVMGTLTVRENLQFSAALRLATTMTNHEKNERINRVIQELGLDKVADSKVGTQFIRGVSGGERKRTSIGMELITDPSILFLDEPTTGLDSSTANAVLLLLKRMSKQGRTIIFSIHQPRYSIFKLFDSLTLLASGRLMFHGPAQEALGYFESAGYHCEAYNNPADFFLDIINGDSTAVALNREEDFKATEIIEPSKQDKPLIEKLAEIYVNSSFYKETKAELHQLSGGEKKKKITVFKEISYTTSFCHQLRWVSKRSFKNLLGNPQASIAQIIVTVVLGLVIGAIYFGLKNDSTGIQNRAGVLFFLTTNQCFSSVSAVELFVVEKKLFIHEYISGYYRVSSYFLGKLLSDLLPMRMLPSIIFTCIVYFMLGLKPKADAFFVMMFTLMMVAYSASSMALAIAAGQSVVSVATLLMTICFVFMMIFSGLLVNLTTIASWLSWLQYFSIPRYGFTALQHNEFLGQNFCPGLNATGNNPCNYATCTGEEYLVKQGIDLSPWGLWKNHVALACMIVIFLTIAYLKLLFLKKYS
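test system = two drug-resistant human cell lines, ABCG2 and ABCB1 | amount = 3 million cells/mL final, two lines in 1:1 ratio | reagent = JC-1 transporter substrate | doses = one concentration, 6.6 µM final | incubation = 10 min at 25 °C | signal = flow cytometric JC-1 green MFI at 530 nm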
Arbovirus anti – antivirals against arbovirus infection; hit rate 0.37% among 200,000; arbovirus infection cell-based antiviral screen; inhibition, % at 10 µM; in the data active = inhibition above about 30%
MT stabilizer – stabilizes microtubules in HeLa cells; HeLa tubulin immunostaining HCS, 24 h; share of cells brighter than vehicle mean+2SD; % tubulin-high responders, % at 10 µM; hit rate 0.83% among 200,000;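 active = plate Z-score above 3 for both tubulin-high and condensed-nucleus cell shares, with cell loss under 80%, at 10 µM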;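 also: anti alpha tubulin signal scored within the nucleus-defined area of each cell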
Autophagy mod – alters autophagy in cells; calls only at 10 µM (by protocol); MEF GFP-LC3 puncta imaging; test concentration mostly 10 µM; AID 463193; hit rate 0.98% among 190,000;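 active = percentage of spot-positive cells more than 3 SD above its plate mean, without a fluorescence outlier flag or 80% toxicity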
ABCB1 block – inhibitors of human ABCB1 transporter, ABCG2 counter-screen; hit rate 0.067% among 190,000; P08183; inhibition, % at 6.6 µM; CCRF-Adr cells, JC-1 efflux, flow cytometry; in the data active = inhibition above about 40%;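 also: higher value means more JC-1 retained so stronger ABCB1 efflux block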
b-catenin transl – modulators of beta-catenin nuclear translocation. HeLa beta-catenin nuclear translocation, immunofluorescence imaging. nuclear translocation activity, % at 5 µM. hit rate 0.3% among 190,000. AID 1665;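 active = nuclear translocation activity above 50% at 5 µM, with a well cell count of 50 or more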;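 also: per-cell ratio of nuclear to cytoplasmic median beta-catenin stain intensity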
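Test system: human HeLa cell line; Doses: 5 µM primary, 0.02–20 µM confirmation; Incubation: 24 h compound exposure, 37°C; Detection: beta-catenin immunofluorescence imaging with DAPI; Read-out: beta-catenin nuclear/cytoplasmic ratio, % activation.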
ABCB1 confirm – inhibits human ABCB1 efflux, confirmed at single point; hit rate 7% among 270; inhibition, % at 6.6 µM; CCRF-Adr cells, JC-1 efflux, flow cytometry; AID 1451; shares compounds with ABCG2 block;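 active = inhibition of pump activity above 50%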
ABCG2 confirm – confirmation of human ABCG2 transporter inhibitors, ABCB1 counter-screen; shares compounds with ABCG2 block; IgMXP3 cells, JC-1 efflux, flow cytometry; inhibition, % at 6.6 µM; hit rate 6% among 270; AID 1453;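 active = inhibition above 50%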
IgMXP3 autofluor – IgMXP3 autofluorescence flag for ABCG2 confirmation | shares compounds with ABCG2 block | IgMXP3 cells, compound autofluorescence 488/530 nm, flow; hits give high values | fluorescence at 6.6 µM | hit rate 30% among 270;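 active = fluorescence in ABCG2-expressing cells above the plate's control-well mean plus 3 SD, cut at about 15 in these data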
CCRF autofluor – CCRF-Adr autofluorescence flag for ABCB1 confirmation. shares compounds with ABCG2 block. CCRF-Adr cells, compound autofluorescence 488/530 nm, flow cytometry; hits give high values. fluorescence at 6.6 µM. hit rate 30% among 270. AID 1483;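 active = fluorescence beyond the plate control mean plus 3 SD, with a fluorescence-to-maximum score over 2, cut at about 25 in these data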
Hits are given with their value; - = inactive; . = no result shown; + = active, no number. Sampled rows, rich in hits. Any-hit rate of the full collection: about 2.1%.

SMILES | ABCG2 block | Arbovirus anti | MT stabilizer | Autophagy mod | ABCB1 block | b-catenin transl | others
Cc1cccc(N2C(=O)NC(=O)/C(=C\c3ccc4c(c3)CCCN4Cc3ccccc3)C2=O)c1 | - | - | - | - | 50 | - | ABCB1 confirm=-;ABCG2 confirm=-;IgMXP3 autofluor=14;CCRF autofluor=59
O=c1[nH]c(=O)n(Cc2ccccc2)c(O)c1C=NCCCn1ccnc1 | - | - | - | - | - | -
CN(C)c1ccc(N=Cc2c(O)n(CCC3=CCCCC3)c(=O)[nH]c2=O)cc1 | - | - | - | + | - | -
CC1=CC(=C2C(=O)NC(=S)NC2=O)C=C(C(F)(F)F)N1CCc1ccccc1 | - | - | 25 | - | - | -
Cc1c2ccncc2c(C)c2c1[nH]c1ccccc12 | - | - | - | + | - | -
CCN(CC)c1ccc(N=Cc2c(O)n(-c3ccc(OC)cc3)c(=O)[nH]c2=O)cc1 | - | - | - | - | - | .
COc1ccc2c(CN3CC=C(c4ccccc4)CC3)cc(=O)oc2c1 | - | - | - | - | - | -
Cn1c2ccccc2c2c(C(=O)N3CCC4(CC3)OCCO4)cn(C3CCCC3)c(=O)c21 | - | - | - | - | - | .
O=C(Nc1cccc(C(F)(F)F)c1)c1cccn(Cc2ccc3c(c2)OC(F)(F)O3)c1=O | - | - | - | - | - | .
COc1ccc2ccc(O)c(CN3CC=C(c4ccccc4)CC3)c2c1 | - | 30 | - | - | - | -
C=CCn1c(O)c(C=Nc2ccc(N(CC)CC)cc2)c(=O)[nH]c1=O | - | - | - | - | - | .
COc1ccc(-n2c(C)nc3cc(C(=O)N4CCC5(CC4)OCCO5)ccc32)cc1 | - | - | 24 | - | - | -
CCN(CC)c1ccc(N=Cc2c(O)n(CCC3=CCCCC3)c(=O)[nH]c2=O)cc1 | - | - | - | + | - | -
Cc1nc2cc(C(=O)N3CCC4(CC3)OCCO4)ccc2n1-c1ccc(Br)cc1 | - | - | - | - | - | -
COc1ccc(/C=C2\C(=O)NC(=O)N(CCC3=CCCCC3)C2=O)c(OC)c1 | - | - | - | - | - | -
C=CCc1cc(C=C2C(=O)N(C)C(=O)N(C)C2=O)cc(OCC)c1OCc1ccccc1 | - | - | - | - | - | -
O=C1NC(=O)C(CCc2ccncc2)(CCc2ccncc2)C(=O)N1CCc1ccccc1 | - | - | - | - | - | -
CCN(CC)c1ccc(N=Cc2c(O)n(-c3ccc(Cl)cc3)c(=O)[nH]c2=O)cc1 | - | - | - | + | - | -
CC1=CC(=C2C(=O)NC(=S)NC2=O)C=C(C(F)(F)F)N1Cc1ccccc1 | - | - | 15 | + | - | -
O=C(c1ccc2c(c1)ncn2-c1ccc(F)cc1F)N1CCC2(CC1)OCCO2 | - | - | 21 | - | - | -
CNC(=O)O/N=C(\C)Cc1nnn(-c2cc(C)on2)n1 | . | . | . | . | . | -
CC1=NN(c2ccccc2)C(=O)C1/C=C1/C(=O)NC(=O)N(c2cccc(C)c2)C1=O (configuration not stated) | - | - | - | - | - | -
CCn1cc(/C=c2/sc3n(c2=O)C2c4ccccc4OC(C)(N=3)C2C(=O)OC)c(C)n1 (configuration not stated) | - | - | - | - | 53 | . | ABCB1 confirm=-;ABCG2 confirm=-;IgMXP3 autofluor=18;CCRF autofluor=-
